Test results from ChEMBL document CHEMBL4177548, “Neuroprotective Lignans from the Fruits of Schisandra bicolor var. tuberculata” (2017).
Active and inactive are the calls of the source. The rule behind the calls is not given here.

How the values were obtained:
SH-SY5Y [1] = test: Neuroprotective activity against H2O2-induced cytotoxicity in human SH-SY5Y cells at 0.0032 uM pre-incubated for 2 hrs before H2O2 addition for 14 hrs by MTT assay relative to untreated control; type: functional, cell-based
Outline: (§1)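 Hydrogen peroxide injury: SH-SY5Y cells (DMEM, 10% FBS, penicillin/streptomycin) were seeded at 15 000 cells/well and left 24 h. They received test compounds at 0.0032, 0.08 or 2 μM for 2 h before 350 μM H2O2. MTT read-out followed at 14 h: DMSO dissolution, OD 570 nm. Viability is expressed as % of control, triplicate, means ± SEM, one-way ANOVA with Newman-Keuls.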

SH-SY5Y [2] = test: Neuroprotective activity against Abeta (25 to 35)-induced cytotoxicity in human SH-SY5Y cells at 0.08 uM pre-incubated for 2 hrs before Abeta (25 to 35) addition for 14 hrs by MTT assay (reference value: 60.2 to 73.5%); type: functional
SH-SY5Y [3] = test: Neuroprotective activity against Abeta (25 to 35)-induced cytotoxicity in human SH-SY5Y cells at 0.0032 to 2 uM pre-incubated for 2 hrs before Abeta (25 to 35) addition for 14 hrs by MTT assay relative to untreated control; type: functional
SH-SY5Y [4] = test: Neuroprotective activity against CoCl2-induced cytotoxicity in human SH-SY5Y cells at 0.0032 uM pre-incubated for 2 hrs before CoCl2 addition for 14 hrs by MTT assay relative to untreated control; type: functional, cell-based
Outline: (§2)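 SH-SY5Y cells were kept in DMEM with 10% FBS plus penicillin/streptomycin and plated at 15 000 cells/well for 24 h. They were pretreated 2 h with compound (0.0032, 0.08, 2 μM), then challenged with 300 μM CoCl2 (chosen to give 50–70% viability). After 14 h, MTT was added, DMSO-solubilised and read at 570 nm. Values are normalized to control (100%), means ± SEM of three replicates.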

SH-SY5Y [5] = test: Neuroprotective activity against Abeta (25 to 35)-induced cytotoxicity in human SH-SY5Y cells at 0.0032 uM pre-incubated for 2 hrs before Abeta (25 to 35) addition for 14 hrs by MTT assay (reference value: 60.2 to 73.5%); type: functional
SH-SY5Y [6] = test: Neuroprotective activity against H2O2-induced cytotoxicity in human SH-SY5Y cells at 0.0032 to 2 uM pre-incubated for 2 hrs before H2O2 addition for 14 hrs by MTT assay relative to untreated control; type: functional; outline: as §1
SH-SY5Y [7] = test: Neuroprotective activity against Abeta (25 to 35)-induced cytotoxicity in human SH-SY5Y cells at 2 uM pre-incubated for 2 hrs before Abeta (25 to 35) addition for 14 hrs by MTT assay (reference value: 60.2 to 73.5%); type: functional
SH-SY5Y [8] = test: Neuroprotective activity against CoCl2-induced cytotoxicity in human SH-SY5Y cells at 0.0032 to 2 uM pre-incubated for 2 hrs before CoCl2 addition for 14 hrs by MTT assay relative to untreated control; type: functional; outline: as §2
SH-SY5Y [9] = test: Neuroprotective activity against Abeta (25 to 35)-induced cytotoxicity in human SH-SY5Y cells at 50 uM pre-incubated for 2 hrs before Abeta (25 to 35) addition for 14 hrs by MTT assay (reference value: 60.2%); type: functional, cell-based

Molecule	Activity (SH-SY5Y [1])	Activity (SH-SY5Y [2])	Activity (SH-SY5Y [3])	Activity (SH-SY5Y [4])	Activity (SH-SY5Y [5])	Activity (SH-SY5Y [6])	Activity (SH-SY5Y [7])	Activity (SH-SY5Y [8])	Activity (SH-SY5Y [9])
COc1cc([C@H]2O[C@@H](c3ccc4c(c3)OCO4)[C@H](C)[C@H]2COC(C)=O)ccc1O	Active	88.6%	>15%	Active	68.6%	>15%	79.3%	–	–
COc1ccc([C@@H]2O[C@@H](c3ccc(O)c(OC)c3)[C@@H](C)[C@H]2C)cc1O	–	77.1%	>15%	–	64.5%	–	71%	–	–
COc1cc(C[C@H](CO)[C@H](C)Cc2ccc(O)c(OC)c2)ccc1O	–	74.3%	–	–	77.4%	>15%	69.2%	–	–
COc1cc(C[C@@H](C)[C@H](C)[C@@H](O)c2ccc3c(c2)OCO3)ccc1O	Active	83.3%	>15%	Active	81.6%	>15%	76.6%	>15%	–
COc1ccc([C@H]2O[C@@H](c3ccc(OC)c(OC)c3)[C@H](C)[C@@H]2C)cc1OC [GALGRAVIN]	–	92.9%	>15%	–	76.9%	>15%	86.7%	–	–
COc1cc(C[C@H](C)[C@H](CO)Cc2ccc3c(c2)OCO3)ccc1O	–	88.2%	>15%	Active	75.8%	–	82.4%	–	–
COc1cc([C@H]2c3cc4c(cc3C[C@@H](C)[C@@H]2C)OCO4)ccc1O	–	71.9%	>15%	Active	84.5%	–	75.7%	–	–
COc1cc(C[C@@H](C)[C@H](C)Cc2ccc(O)c(OC)c2)ccc1O [(-)-DIHYDROGUAIARETICACID]	Active	85.1%	–	Active	79.2%	–	80.8%	>15%	–
COc1cc(C[C@@H](COC(C)=O)[C@@H](C)Cc2ccc(O)c(OC)c2)ccc1O	–	81%	>15%	–	74.1%	>15%	83.2%	–	–
COc1cc(C[C@H](CO)[C@H](C)Cc2ccc3c(c2)OCO3)ccc1O	–	83.6%	–	–	70.8%	–	84.2%	–	–
C=C(Cc1ccc2c(c1)OCO2)[C@H](C)Cc1ccc(O)c(OC)c1	Active	78.5%	>15%	–	84.7%	–	78.1%	–	–
COc1cc([C@H]2O[C@@H](c3ccc(OC)c(OC)c3)[C@H](C)[C@H]2C)ccc1O	–	75.3%	–	Active	81.7%	–	75.3%	–	–
COc1cc(C[C@@H](COC(C)=O)[C@@H](C)Cc2ccc3c(c2)OCO3)ccc1O	–	80.8%	–	–	68.3%	–	69%	–	–
COc1cc(C[C@@H](C)[C@H](C)Cc2ccc3c(c2)OCO3)ccc1O	–	77.1%	–	Active	73.5%	>15%	72%	–	–
COc1ccc([C@H]2O[C@H](c3ccc(OC)c(OC)c3)[C@@H](C)[C@H]2C)cc1OC [GANSCHISANDRINE]	–	85.3%	>15%	–	75.1%	–	79.8%	>15%	–
COc1cc(C[C@H](C)[C@H](COC(C)=O)Cc2ccc3c(c2)OCO3)ccc1O	–	80.2%	>15%	–	73.1%	>15%	87%	–	–
C[C@@H]1[C@@H](CO)[C@H](c2ccc3c(c2)OCO3)O[C@H]1c1ccc2c(c1)OCO2	–	94.3%	>15%	Active	71.3%	–	87.3%	–	–
COc1ccc(C(=O)O[C@H](c2ccc(OC)c(OC)c2)[C@@H](C)C(C)=O)cc1OC	–	85.1%	>15%	Active	78.4%	–	80.4%	–	–
VITAMIN E	–	–	–	–	–	–	–	–	72.5%
